Measurements from PMC6699892 (Inorganic chemistry, 2019).

Assay: Lipophilicity, modified shake flask octanol-water partition
Assay type: physicochemical
Conditions: chloride salts, 50 µM, 1-octanol/water, room temperature
How it was run: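 1-Octanol and water were mutually pre-saturated by shaking for 24 h at room temperature. Test compound at 50 µM in water-saturated octanol was mixed with an equal volume of octanol-saturated water, hand-shaken 200 times and centrifuged (11,000 rpm, 2 min). Each layer was quantified by absorbance against standard curves.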

For [Cl][Ru][Cl].c1ccc(-c2ccccn2)nc1.c1ccc(-c2ccccn2)nc1.c1ccc(-c2ccccn2)nc1 [[Ru(bpy)3]Cl2, reference compound], the “Octanol-water partition coefficient (log Po/w)” value was less than −3.
